The record followed here is ChEMBL document CHEMBL3045116, “Synthesis and biological evaluation of 2-(5-substituted-1-((diethylamino)methyl)-2-oxoindolin-3-ylidene)-N-substituted-hydrazinecarbothioamides” (Med Chem Res, 2013).

The subject of one data set is Influenza B virus. Put plainly: Antiviral activity against Influenza B virus infected in MDCK cells assessed as reduction of virus-induced cytopathic effect after 3 days by colorimetric formazan-based MTS assay. In kind it is functional, organism-based. The following applies: 72 h. In short, it runs like this:
(§1)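 Confluent cell monolayers were infected with 100 CCID50 of virus, and serial dilutions of compound were added at the time of infection.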
(In general: Cytopathic effects are the visible damage that an infection or toxin causes in cultured cells.)

The subject of a further data set is Influenza A virus. The experiment in a line: Antiviral activity against Unidentified Influenza A virus (H1N1) infected MDCK cells assessed as reduction of virus-induced cytopathic effect after 3 days by colorimetric formazan-based MTS assay. In kind it is functional, organism-based. The note with it: 72 h. In short, it runs like this: as §1
Data set [1] is described as follows: (§2) Cytotoxicity against MDCK cells assessed as change in cellular morphology. Format: cell-based, Canis lupus familiaris. The note with it: dog, MDCK cells. The gist of the method:
(§3)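 Uninfected cells were exposed to compound in parallel with the antiviral cultures. The read-out is the minimum cytotoxic concentration that causes a microscopically detectable alteration of normal cell morphology.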

The subject of the next data set is MDCK. The data set is described as §2. Format: cell-based, Canis lupus familiaris. The following applies: dog, mdck. In short, it runs like this: as §3
In a further data set the test system is Influenza A virus H3N2. Put plainly: Antiviral activity against Influenza A virus H3N2 infected MDCK cells assessed as reduction of virus-induced cytopathic effect after 3 days by colorimetric formazan-based MTS assay. Format: functional, organism-based. The note with it: 72 h. In short, it runs like this: as §1
Data set [2] has as its system Coxsackievirus B4. The experiment in a line: Antiviral activity against Human coxsackievirus B4 infected human HeLa cells assessed as reduction of virus-induced cytopathic effect after 3 days by colorimetric formazan-based MTS assay. In kind it is functional, organism-based. The note with it: Enterovirus B, 72 h. In short, it runs like this: as §1
A further data set has as its system Respirovirus muris. Put plainly: Antiviral activity against Sendai virus infected African green monkey Vero cells assessed as reduction of virus-induced cytopathic effect after 3 days by colorimetric formazan-based MTS assay. The note with it: 72 h. Format: functional, organism-based.
Data set [3] can be described thus: Cytotoxicity against Chlorocebus aethiops (African green monkey) Vero cells assessed as change in cellular morphology. The following applies: chlorocebus sabaeus. Format: cell-based.
The subject of data set [4] is Coxsackievirus B4. The experiment in a line: Antiviral activity against Human coxsackievirus B4 infected African green monkey Vero cells assessed as reduction of virus-induced cytopathic effect after 3 days by colorimetric formazan-based MTS assay. Format: functional, organism-based. The following applies: Enterovirus B, 72 h. The gist of the method:
as §1

Data set [5] has as its system Respiratory syncytial virus. The experiment in a line: Antiviral activity against Respiratory syncytial virus infected human HeLa cells assessed as reduction of virus-induced cytopathic effect after 3 days by colorimetric formazan-based MTS assay. Format: functional, organism-based. The note with it: 72 h. The gist of the method: as §1
Another data set has as its system Human respirovirus 3. Put plainly: Antiviral activity against Human parainfluenza virus 3 infected African green monkey Vero cells assessed as reduction of virus-induced cytopathic effect after 3 days by colorimetric formazan-based MTS assay. Format: functional, organism-based. The note with it: Human respirovirus 3, Vero, 72 h. The gist of the method: (§4)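 Cells grown to confluency in 96-well plates ([…], Vero for lines 9–10) were infected with 100 CCID50 of virus, and serial compound dilutions were added at infection. Plates were incubated at 37 °C for 3 days, until complete CPE appeared in untreated virus controls.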

The subject of data set [6] is Mammalian orthoreovirus 1. Put plainly: Antiviral activity against Mammalian orthoreovirus 1 infected African green monkey Vero cells assessed as reduction of virus-induced cytopathic effect after 3 days by colorimetric formazan-based MTS assay. In kind it is functional, organism-based. The following applies: Mammalian orthoreovirus 1, Vero, 72 h. In short, it runs like this:
as §4

Data set [7] in a line: Cytotoxicity against Homo sapiens (human) HeLa cells assessed as change in cellular morphology. The following applies: HeLa cells. Format: cell-based. In short, it runs like this: as §3
The subject of data set [8] is Vesicular stomatitis virus. Put plainly: Antiviral activity against Vesicular stomatitis virus infected human HeLa cells assessed as reduction of virus-induced cytopathic effect after 3 days by colorimetric formazan-based MTS assay. Format: functional, organism-based. The note with it: 72 h. The gist of the method: as §1
The subject of the next data set is CCRF-CEM. Put plainly: Cytotoxicity against Homo sapiens (human) CEM cells assessed as growth inhibition after 72 hr by coulter counter analysis. In kind it is functional, cell-based. The gist of the method:
(§5)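 Cells in growth medium were allowed to proliferate with variable compound amounts at 37 °C in a humidified CO2 atmosphere. Incubation ran 48 h for L1210, 72 h for CEM and 96 h for HeLa. Cells were then counted with a Coulter counter.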

In the next data set the test system is L1210. Put plainly: Cytotoxicity against Mus musculus (mouse) L1210 cells assessed as growth inhibition after 48 hr by coulter counter analysis. The following applies: L1210, 48 h. Format: functional, cell-based. The gist of the method: as §5
A short description of data set [9]: Inhibition of beta lactamase assessed as increase in time taken for iodine decolorization relative to control. The arrangement: concentration or dose not given beside the values. The following applies: concentration not given here.
A short description of data set [10]: Inhibition of beta lactamase assessed as time for decolorization of iodine (reference value: 79.5 secs).
In another data set the test system is Human alphaherpesvirus 1. Put plainly: Antiviral activity against acyclovir-resistant thymidine kinase negative Human herpesvirus 1 strain KOS infected human HEL cells assessed as reduction of virus-induced cytopathic effect after 3 days by colorimetric formazan-based MTS assay. The following applies: Human alphaherpesvirus 1, KOS, 72 h. In kind it is functional, organism-based. In short, it runs like this:
as §1

Data set [11] has as its system Vesicular stomatitis virus. Put plainly: Antiviral activity against Vesicular stomatitis virus infected human HEL cells assessed as reduction of virus-induced cytopathic effect after 3 days by colorimetric formazan-based MTS assay. The note with it: 72 h. Format: functional, organism-based. In short, it runs like this:
as §1

Data set [12] is described as follows: Cytotoxicity against Homo sapiens (human) HEL cells assessed as change in cellular morphology. Format: cell-based.
For another data set, the system named is Vaccinia virus. Put plainly: Antiviral activity against Vaccinia virus infected human HEL cells assessed as reduction of virus-induced cytopathic effect after 3 days by colorimetric formazan-based MTS assay. Format: functional, organism-based. The following applies: Orthopoxvirus vaccinia, 72 h. In short, it runs like this: as §1
In data set [13] the test system is Feline infectious peritonitis virus. The experiment in a line: Antiviral activity against Feline Infectious peritonitis virus infected cat CRFK cells assessed as reduction of virus-induced cytopathic effect after 3 days by colorimetric formazan-based MTS assay. Format: functional, organism-based. The following applies: Alphacoronavirus 1, CRFK, 72 h. The gist of the method:
as §1

The next data set relates to Felid alphaherpesvirus 1. The experiment in a line: Antiviral activity against Felid herpesvirus 1 infected cat CRFK cells assessed as reduction of virus-induced cytopathic effect after 3 days by colorimetric formazan-based MTS assay. In kind it is functional, organism-based. The note with it: Felid alphaherpesvirus 1, CRFK, 72 h. The gist of the method:
as §4

The next data set concerns Human alphaherpesvirus 2. The experiment in a line: Antiviral activity against Human herpesvirus 2 strain G infected human HEL cells assessed as reduction of virus-induced cytopathic effect after 3 days by colorimetric formazan-based MTS assay. In kind it is functional, organism-based. The note with it: Human alphaherpesvirus 2, strain G, 72 h. In short, it runs like this:
as §1

A short description of data set [14]: Cytotoxicity against Felis catus (cat) CRFK cells assessed as change in cellular morphology. Format: cell-based. The note with it: CRFK cells. The gist of the method: as §3
The subject of a further data set is Aspergillus niger. Put plainly: Antifungal activity against Aspergillus niger assessed as growth inhibition at 50 ug/ml by cup-plate method (reference value: 8 to 10 mm). Format: functional. The note with it: read-out: DIZ.
The next data set deals with Candida albicans. Put plainly: Antifungal activity against Candida albicans assessed as growth inhibition at 50 ug/ml by cup-plate method (reference value: 8 to 10 mm). Format: functional. The following applies: read-out: DIZ.

Broadly, the EC50 is the concentration needed to bring the measured effect to its halfway point. One may read the CC50 as the concentration giving 50% cytotoxicity. `NC12CC3CC(CC(C3)C1)C2` [AMANTADINE]: the EC50 in the data set on Influenza B virus was over 500 µM; in the data set on Influenza A virus it was 65.5 µM; in the data set on Influenza A virus H3N2, 1.5 µM. The MCC in [1] is over 500 µM. The CC50 in the data set on MDCK was over 500 µM.
With `NC(=O)c1ncn([C@@H]2O[C@H](CO)[C@@H](O)[C@H]2O)n1` [RIBAVIRIN], the EC50 in the data set with Coxsackievirus B4 [2] is 28.5 µM; in the data set on Respirovirus muris it was over 250 µM; in the data set on Influenza B virus it was 8.4 µM; in the data set with Coxsackievirus B4 [4], over 250 µM; in the data set with Influenza A virus it was 11.5 µM; in data set [5], 4.6 µM. Besides, the EC50 was 50 µM with Human respirovirus 3, 6.8 µM in the data set on Influenza A virus H3N2, over 250 µM in [6] and 12.1 µM in data set [8]. Besides, the figures for the MCC in data set [3], in [1] and in data set [7] were over 250 µM, at least 100 µM and over 250 µM, respectively. The CC50 in [7] was over 250 µM.
A word on the IC50: it is the midpoint of a concentration-inhibition curve. For `N[C@@H](Cc1ccc(N(CCCl)CCCl)cc1)C(=O)O`, the IC50 in the data set on CCRF-CEM came out at 2.2 µM; with L1210, 3.2 µM.
For orientation: inhibition means the share of the control response that was lost under treatment. Take `O=C(O)[C@H]1/C(=C/CO)O[C@@H]2CC(=O)N21`: in data set [9], the inhibition came out at 67%. Besides, in [10], the TIME stood at 0.0668 h.
Take `O=c1[nH]c(=O)n([C@H]2C[C@H](O)[C@@H](CO)O2)cc1/C=C/Br` [BRIVUDINE]: the EC50 is over 250 µM in the data set on Human alphaherpesvirus 1, over 250 µM in data set [11] and 29 µM in the data set on Vaccinia virus. The MCC in [12] was over 250 µM.
As to `Nc1nc2c(ncn2COC(CO)CO)c(=O)[nH]1` [GANCICLOVIR], the EC50 was over 100 µM in [13]; 7.3 µM in the data set on Felid alphaherpesvirus 1; 0.07 µM in the data set with Human alphaherpesvirus 2; at least 20 µM in the data set on Human alphaherpesvirus 1; over 100 µM in [11]; over 100 µM in the data set with Vaccinia virus. In data set [14], the CC50 is over 100 µM. The MCC in [12] was over 100 µM.
Consider `OC(Cn1cncn1)(Cn1cncn1)c1ccc(F)cc1F` [FLUCONAZOLE], for which the zone of inhibition at 50 µg/mL in the data set with Aspergillus niger and with Candida albicans was 31 mm each time.
